Published values from different studies.
Cell line: PC-3
Effect on: cell growth or viability

NS(=O)(=O)c1ccc(-n2nc(C(=O)NN=Cc3ccccc3O)cc2-c2ccccc2)cc1 — IC50 (fluorescence; 48 h): 18 µM
CN(C)c1cccc2c(S(=O)(=O)NCCCCN=C=S)cccc12 — IC50 (MTT; 24 h): 16.8 µM
NS(=O)(=O)c1ccc(-n2nc(C(=O)NN3C(=O)CCC3=O)cc2-c2ccccc2)cc1 — IC50 (fluorescence; 48 h): 36.2 µM
COc1cc(C(=O)c2nc(-c3cccc4c3CC(=O)N4)c[nH]2)cc(OC)c1OC — IC50 (MTS; 72 h): 0.0186 µM
NS(=O)(=O)c1ccc(-n2nc(-c3nnc(S)o3)cc2-c2ccccc2)cc1 — IC50 (fluorescence; 48 h): 51.2 µM
O=C1/C(=C/c2ccc3ccccc3c2O)NC(=S)N1c1ccccc1 — IC50 (MTT): 6.04 µg/mL
CC1(P2(=O)CCCCC2)CCCCC1 — IC50 (MTT; 72 h): > 100 µM
COc1cccc2c1C(=O)c1c(O)c3c(c(O)c1C2=O)C[C@@](O)(C(=O)CO)C[C@@H]3O[C@H]1C[C@H](N)[C@H](O)[C@H](C)O1 — IC50 (MTT): 4.81 µg/mL
O[C@@H]1[C@@H](O)[C@H](Nc2cc3cccnc3c3ncccc23)OC[C@H]1O — IC50 (MTT; 48 h; dark): 3.9 µM
COc1cc(C(=O)c2nc(-c3cccc4c3CCN4)c[nH]2)cc(OC)c1OC — IC50 (MTS; 72 h): 0.022 µM
CC(C)Cc1ccc([C@H](C)C(=O)O)cc1 — IC50 (SRB; 72 h): 553 µM
COc1cccc2c1C(=O)c1c(O)c3c(c(O)c1C2=O)C[C@@](O)(C(=O)CO)C[C@@H]3O[C@H]1C[C@H](N)[C@H](O)[C@H](C)O1 — IC50 (MTT; 72 h): 0.3 µM
CC(=NNC(=O)c1cc(-c2ccccc2)n(-c2ccc(S(N)(=O)=O)cc2)n1)c1ccc(C)cc1 — IC50 (fluorescence; 48 h): 19.2 µM
COc1cc(C(=O)c2nc(-c3cccc4cc[nH]c34)c[nH]2)cc(OC)c1OC — IC50 (MTS; 72 h): 0.0316 µM
O=P1(C2CCCCC2)CCCCC1 — IC50 (MTT; 72 h): 64.5 µM
COc1cc(C(=O)c2nc(-c3cccc4[nH]ccc34)c[nH]2)cc2c1OC=CO2 — IC50 (MTS; 72 h): 0.0102 µM
CC(=O)O[C@H]1[C@H](OC(C)=O)[C@@H](Nc2cc3cccnc3c3ncccc23)OC[C@@H]1OC(C)=O — IC50 (MTT; 48 h; dark): 1.4 µM
COc1cc(C(=O)c2nc(-c3cccc4[nH]ccc34)cs2)cc(OC)c1OC — IC50 (MTS; 72 h): 0.0065 µM
COc1cc(C=NNC(=O)c2cc(-c3ccccc3)n(-c3ccc(S(N)(=O)=O)cc3)n2)cc(OC)c1OC — IC50 (fluorescence; 48 h): 33.4 µM
